According to PMC7614726 (ACS chemical neuroscience, 2020):

Key:
[1] = system: acetylated α-tubulin in human whole blood lymphocytes; test: Human whole blood assay, acetylated α-tubulin by flow cytometry; type: cell-based; conditions: 10 and 30 μM
Procedure, shortened: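 Whole blood from healthy volunteers (25 μL) was mixed with compound diluted in RPMI 1640/10% FBS, with 0.1% DMSO final in controls. Incubation was 30 min at 37°C/5% CO2, then 3.5 h more after adding medium. Cells were lysed/fixed 10 min at room temperature and permeabilised 20 min on ice. Staining used AF647-labelled anti-acetylated α-tubulin or isotype control, 20–30 min on ice. Flow cytometry used a lymphocyte gate.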

[2] = Precipitation on addition to culture medium; type: physicochemical; conditions: culture medium (RPMI 1640, 10% FBS)
[3] = system: SCG neurons expressing HSPB1^S135F; test: Axonal transport of mitochondria in SCG neurons expressing HSPB1 S135F; type: cell-based, mouse; conditions: 24 h, 100 nM T-3796106, 250 nM T-3793168, 1 μM Tubastatin A
Procedure, shortened: (§1)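 Medium contained NGF, 10% FBS and 4 μM aphidicolin. Nuclei were microinjected with mutant human HSPB1 plus mito-EGFP (total DNA ≤0.05 μg/μL). Controls got DMSO. Spinning-disk confocal at 37°C/5% CO2, […], frames 1 s apart for 2 min, 4–5 neurons per dish. Difference Tracker counted moving particles per 1000 pixels.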

[4] = system: SCG neurons expressing HSPB1^P182L; test: Axonal transport of mitochondria in SCG neurons expressing HSPB1 P182L; type: cell-based, mouse; conditions: 100 nM T-3796106, 250 nM T-3793168, 1 μM Tubastatin A
Procedure, shortened: as §1

[5] = system: wild-type SCG neurons; test: Axonal transport of mitochondria in dissociated wild-type SCG neurons; type: cell-based, mouse; conditions: 100 nM T-3796106, 250 nM T-3793168, 1 μM Tubastatin A, 24 h

Row | SMILES | Levels of acetylated a-tubulin at 10 versus 30 μM [1] | Concentration showing some precipitate when added in the culture medium [2] [µM] | Average and maximum speed of mitochondria movement [3] | Rescue of anterograde mitochondrial transport (number of moving mitochondria) [3] | Effect on mitochondrial movement [4] | Number, average and maximum velocity of axonally transported mitochondria [5]
1 | O=C(CCCCCCNC(=O)c1cnc(N(c2ccccc2)c2ccccc2)nc1)NO [ACY-1215] | almost the same | 300 | – | – | – | –
2 | CN1CCc2c(c3ccccc3n2Cc2ccc(C(=O)NO)cc2)C1 [Tubastatin A] | almost the same | – | unaffected by any of these treatments | rescue of anterograde axonal transport | no effect on mitochondrial movement | no significant change
